The source made the active and inactive calls. Cut-off read from the data, not from the text of the source, unless noted: active = inhibition above about 31%; inactive = the rest.
Columns and labels:
[1] = HUVEC growth inhibition – cell-based, human, primary screen (AID 575;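 active = viability at or below 30% in both replicate assays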;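 note: 100% = median of untreated cell wells with 0.1% DMSO on each plate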); details: HUVEC proliferation, CellTiter-Glo luminescence, 72 h; at 10 µM; stronger effect = lower value
In short: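 Assay system: Primary human umbilical vein endothelial cells | Quantity: 1250 cells per well | Medium: Supplemented EBM, 2% fetal bovine serum | Detection: CellTiter-Glo luminescence measuring cellular ATP | Read-out: % viability vs DMSO wells | Plate: Collagen-coated 384-well format | Times: 72 h exposure, 37 °C, 5% CO2, 30 min RT equilibration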

[2] = growth inhibitors of H69AR lung tumor, primary screen, human, duplicate replicates (AID 580;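 active = viability at or under a set limit in both replicates, limit being median viability minus 3 SD, cut at about 48% in these data, passing the limit was not always enough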;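 note: 100% = mean luminescence of untreated wells and 0% = no signal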); details: H69AR lung tumor cells viability, ATP luminescence, 72 h; at 10 µM; stronger effect = lower value
[3] = reversal of MRP1-mediated doxorubicin resistance, pilot screen, H69AR cells, doxorubicin co-treatment (AID 601;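 active = viability loss from added drug above about 55%, and viability with drug at most 40%, in both replicates, limit read from the data, passing the limit was not always enough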); details: CellTiter-Glo, 72 h, at 10 µM; for differential viability (reversal): stronger effect = higher value
[4] = 384-well plate pilot, post-Golgi transport modulator project, inhibition of yeast transport mutant growth (AID 636); details: absorbance 615 nm, about 18 h, stronger effect = higher value
[5] = growth suppression of yeast trafficking mutant, preliminary HTS, modulators of trafficking downstream of Golgi apparatus project, 1536-format plate, OD 615 nm (AID 637; in the data active = inhibition above about 30%); details: yeast transport mutant growth, absorbance 615 nm, 18 h; stronger effect = higher value
[6] = H69AR cells + 2 uM doxorubicin, measured here: viability with 2 uM doxorubicin, stronger effect = lower value
[7] = H69AR cells, compound alone cytotoxicity

**Q.** For `CCOC(=O)CN(C)Cc1c[nH]c2ccccc12`, which viability [1] is on record?
**A.** 80.4% (inactive)

**Q.** And the viability [2]?
**A.** 87.1% (inactive)

**Q.** What about the differential viability (reversal) ([3]; H69AR cells + 2 uM doxorubicin) of the same compound?
**A.** -11.6% (inactive)

**Q.** And the viability [3, 6]?
**A.** 98.7%

**Q.** What about the viability [3, 7] of the same compound?
**A.** 87.1%

**Q.** And the inhibition [4]?
**A.** -4.47% (inactive)

**Q.** What about the inhibition [5] of the same compound?
**A.** 7.14% (inactive)

**Q.** What does the source list for `CC(=O)Nc1cccc(NC(=O)CSc2nnnn2C(C)C)c1`?
**A.** viability [1]: 97.5% (inactive); viability [2]: 99.2% (inactive); differential viability (reversal) ([3]; H69AR cells + 2 uM doxorubicin): 14.7% (inactive); viability [3, 6]: 84.5%; viability [3, 7]: 99.2%; inhibition [4]: -8.03% (inactive); inhibition [5]: 4.13% (inactive)

**Q.** For `Cc1nn(CC(O)Cn2c3c(c4ccccc42)CCN(C)C3=O)c(C)c1Br` (stereo not given), which viability [1] is on record?
**A.** 52.8% (inactive)

**Q.** What about the viability [2] of the same compound?
**A.** 69.8% (inactive)

**Q.** And the differential viability (reversal) ([3]; H69AR cells + 2 uM doxorubicin)?
**A.** -12.1% (inactive)

**Q.** And the viability [3, 6]?
**A.** 81.9%

**Q.** What about the viability [3, 7] of the same compound?
**A.** 69.8%

**Q.** What about the inhibition [4] of the same compound?
**A.** -4% (inactive)

**Q.** What about the inhibition [5] of the same compound?
**A.** -2.54% (inactive)

**Q.** For `CCCSc1nc(N)c(C#N)c(-c2ccc(C)cc2)c1C#N`, which viability [1] is on record?
**A.** 79.6% (inactive)

**Q.** And the viability [2]?
**A.** 70.3% (inactive)

**Q.** What about the differential viability (reversal) ([3]; H69AR cells + 2 uM doxorubicin) of the same compound?
**A.** -10.1% (inactive)

**Q.** And the viability [3, 6]?
**A.** 80.4%

**Q.** And the viability [3, 7]?
**A.** 70.3%

**Q.** And the inhibition [4]?
**A.** -2.67% (inactive)

**Q.** What about the inhibition [5] of the same compound?
**A.** 4.76% (inactive)

**Q.** For `O=C(c1cc(-c2cccc(O)c2)on1)N1CCN(C(c2ccccc2)c2ccccc2)CC1`, which viability [1] is on record?
**A.** 98.8% (inactive)

**Q.** And the viability [2]?
**A.** 26.8% (active)

**Q.** What about the differential viability (reversal) ([3]; H69AR cells + 2 uM doxorubicin) of the same compound?
**A.** 4.38% (inactive)

**Q.** And the viability [3, 6]?
**A.** 22.4%

**Q.** What about the viability [3, 7] of the same compound?
**A.** 26.8%

**Q.** And the inhibition [4]?
**A.** 0.26% (inactive)

**Q.** And the inhibition [5]?
**A.** -3.5% (inactive)

**Q.** Which viability [1] does the source give for `COC(=O)CSC1=C(C#N)C(c2ccccc2)CC(=O)N1` (stereo not given) here?
**A.** 71.7% (inactive)

**Q.** What about the viability [2] of the same compound?
**A.** 23.4% (active)

**Q.** What about the differential viability (reversal) ([3]; H69AR cells + 2 uM doxorubicin) of the same compound?
**A.** -48.4% (inactive)

**Q.** What about the viability [3, 6] of the same compound?
**A.** 71.7%

**Q.** And the viability [3, 7]?
**A.** 23.4%

**Q.** What about the inhibition [4] of the same compound?
**A.** -6% (inactive)

**Q.** And the inhibition [5]?
**A.** 6.19% (inactive)

**Q.** Which viability [1] does the source give for `CCOC(=O)c1sc(NS(=O)(=O)c2ccc(NC(C)=O)cc2)nc1C` here?
**A.** 112% (inactive)

**Q.** What about the viability [2] of the same compound?
**A.** 96% (inactive)

**Q.** And the differential viability (reversal) ([3]; H69AR cells + 2 uM doxorubicin)?
**A.** 7.92% (inactive)

**Q.** And the viability [3, 6]?
**A.** 88.1%

**Q.** What about the viability [3, 7] of the same compound?
**A.** 96%

**Q.** And the inhibition [4]?
**A.** -1.97% (inactive)

**Q.** And the inhibition [5]?
**A.** 2.22% (inactive)

**Q.** For `CCn1c(SCC(=O)Nc2ccc(C(=O)OC)cc2)nnc1-c1cccs1`, which viability [1] is on record?
**A.** 109% (inactive)

**Q.** What about the viability [2] of the same compound?
**A.** 92.3% (inactive)

**Q.** What about the differential viability (reversal) ([3]; H69AR cells + 2 uM doxorubicin) of the same compound?
**A.** 5.75% (inactive)

**Q.** And the viability [3, 6]?
**A.** 86.6%

**Q.** And the viability [3, 7]?
**A.** 92.3%

**Q.** What about the inhibition [4] of the same compound?
**A.** -6% (inactive)

**Q.** And the inhibition [5]?
**A.** 6.98% (inactive)

**Q.** With `CCOC(=O)N1CCN(C(=O)Nc2ccc3oc(C)nc3c2)CC1` as the compound, how does the viability [1] read?
**A.** 98.2% (inactive)

**Q.** And the viability [2]?
**A.** 93.2% (inactive)

**Q.** And the differential viability (reversal) ([3]; H69AR cells + 2 uM doxorubicin)?
**A.** -0.96% (inactive)

**Q.** And the viability [3, 6]?
**A.** 94.1%

**Q.** What about the viability [3, 7] of the same compound?
**A.** 93.2%

**Q.** What about the inhibition [4] of the same compound?
**A.** -2.63% (inactive)

**Q.** What about the inhibition [5] of the same compound?
**A.** 0% (inactive)

**Q.** For `CC(C)OC(=O)CSc1nnc(-c2ccccn2)n1-c1ccccc1`, which viability [1] is on record?
**A.** 87.3% (inactive)

**Q.** What about the viability [2] of the same compound?
**A.** 92.1% (inactive)

**Q.** And the differential viability (reversal) ([3]; H69AR cells + 2 uM doxorubicin)?
**A.** -2.68% (inactive)

**Q.** And the viability [3, 6]?
**A.** 94.8%

**Q.** And the viability [3, 7]?
**A.** 92.1%

**Q.** And the inhibition [4]?
**A.** -1.87% (inactive)

**Q.** What about the inhibition [5] of the same compound?
**A.** -9.52% (inactive)

**Q.** What does the source list for `Cc1cccnc1NC(=O)CCCN1C(=O)c2ccccc2C1=O`?
**A.** viability [1]: 114% (inactive); viability [2]: 94.7% (inactive); differential viability (reversal) ([3]; H69AR cells + 2 uM doxorubicin): 4.67% (inactive); viability [3, 6]: 90%; viability [3, 7]: 94.7%; inhibition [4]: -6.13% (inactive); inhibition [5]: 3.97% (inactive)

**Q.** With `C=CCSc1n[nH]c(-c2ccc(OC)cc2)n1` as the compound, how does the viability [1] read?
**A.** 108% (inactive)

**Q.** What about the viability [2] of the same compound?
**A.** 90.3% (inactive)

**Q.** And the differential viability (reversal) ([3]; H69AR cells + 2 uM doxorubicin)?
**A.** 2.41% (inactive)

**Q.** And the viability [3, 6]?
**A.** 87.9%

**Q.** And the viability [3, 7]?
**A.** 90.3%

**Q.** And the inhibition [4]?
**A.** -4.53% (inactive)

**Q.** What about the inhibition [5] of the same compound?
**A.** -2.06% (inactive)

**Q.** For `CCCS(=O)(=O)N1CCC(C(=O)NCCN2CCCC2)CC1`, which viability [1] is on record?
**A.** 96.5% (inactive)

**Q.** What about the viability [2] of the same compound?
**A.** 94.9% (inactive)

**Q.** And the differential viability (reversal) ([3]; H69AR cells + 2 uM doxorubicin)?
**A.** 8.3% (inactive)

**Q.** And the viability [3, 6]?
**A.** 86.6%

**Q.** What about the viability [3, 7] of the same compound?
**A.** 94.9%

**Q.** What about the inhibition [4] of the same compound?
**A.** -3.2% (inactive)

**Q.** And the inhibition [5]?
**A.** 2.86% (inactive)

**Q.** Which results are given for `COCCn1c(N)c(C(=O)Nc2sc3c(c2C(=O)OC)CCCC3)c2nc3ccccc3nc21`?
**A.** viability [1]: 82.6% (inactive); viability [2]: 92.3% (inactive); differential viability (reversal) ([3]; H69AR cells + 2 uM doxorubicin): -0.35% (inactive); viability [3, 6]: 92.7%; viability [3, 7]: 92.3%; inhibition [4]: -4.42% (inactive); inhibition [5]: 3.65% (inactive)

**Q.** What does the source list for `O=C(Cc1ccc(S(=O)(=O)N2CCCC2)s1)Nc1nc2c(s1)CCCC2`?
**A.** viability [1]: 66.3% (inactive); viability [2]: 95.7% (inactive); differential viability (reversal) ([3]; H69AR cells + 2 uM doxorubicin): 1% (inactive); viability [3, 6]: 94.7%; viability [3, 7]: 95.7%; inhibition [4]: -1.17% (inactive); inhibition [5]: -6.83% (inactive)

**Q.** Which results are given for `CSC1CCCCC1(O)CSc1nc2c(cc1C#N)CCCC2` (stereo not given)?
**A.** viability [1]: 75.4% (inactive); viability [2]: 92.6% (inactive); differential viability (reversal) ([3]; H69AR cells + 2 uM doxorubicin): -2.66% (inactive); viability [3, 6]: 95.2%; viability [3, 7]: 92.6%; inhibition [4]: -0.66% (inactive); inhibition [5]: -1.9% (inactive)

**Q.** Which results are given for `O=C(Nc1ccccc1C(=O)N1CCOCC1)C1COc2ccccc2O1` (stereo not given)?
**A.** viability [1]: 100% (inactive); viability [2]: 103% (inactive); differential viability (reversal) ([3]; H69AR cells + 2 uM doxorubicin): 6.71% (inactive); viability [3, 6]: 96.6%; viability [3, 7]: 103%; inhibition [4]: -0.53% (inactive); inhibition [5]: 0% (inactive)

**Q.** What does the source list for `O=P1(O)C=C(c2ccccc2)NC(c2ccccc2)=C1`?
**A.** viability [1]: 108% (inactive); viability [2]: 91.7% (inactive); differential viability (reversal) ([3]; H69AR cells + 2 uM doxorubicin): -4.4% (inactive); viability [3, 6]: 96.1%; viability [3, 7]: 91.7%; inhibition [4]: -4.93% (inactive); inhibition [5]: 0.48% (inactive)

**Q.** What does the source list for `CCOC(=O)N1CCC(N(C(=O)Nc2ccc(Cl)c(Cl)c2)C(C)CC)CC1` (stereo not given)?
**A.** viability [1]: 79.3% (inactive); viability [2]: 97.7% (inactive); differential viability (reversal) ([3]; H69AR cells + 2 uM doxorubicin): 4.27% (inactive); viability [3, 6]: 93.4%; viability [3, 7]: 97.7%; inhibition [4]: -2.63% (inactive); inhibition [5]: 0.79% (inactive)

**Q.** With `O=C(Nc1nnc(C2CCCCC2)s1)c1cccs1` as the compound, how does the viability [1] read?
**A.** 102% (inactive)

**Q.** What about the viability [2] of the same compound?
**A.** 93.2% (inactive)

**Q.** And the differential viability (reversal) ([3]; H69AR cells + 2 uM doxorubicin)?
**A.** 10.4% (inactive)

**Q.** What about the viability [3, 6] of the same compound?
**A.** 82.9%

**Q.** And the viability [3, 7]?
**A.** 93.2%

**Q.** And the inhibition [4]?
**A.** 0% (inactive)

**Q.** And the inhibition [5]?
**A.** -3.81% (inactive)

Reference: PubChem BioAssay
